Measured values reported in PubChem BioAssay AID504666 (Broad Institute, 2011).
Several values for one entry are separate records, joined by “and”; a condition that tells them apart may be missing. Identical values can stand only once. Results filed as inconclusive are left out. Activity calls are given as the source filed them.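 How the source made its calls: active means compounds lowering the viability signal in every test, with half-maximal concentration at most ten times the top dose; inconclusive means mixed test calls, a flat partial drop, or a poor fit; inactive means all tests inactive.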

Columns and labels:
[1] = tested on: HMLE_sh_eGFP viability, CellTiter-Glo luminescence, 72 h; assay: viability loss in shGFP HMLE line – cell-based, CellTiter-Glo luminescence, 72 h, dry powder, set 6, counter-screen for breast cancer stem cell project, dose response (AID 504666)
Procedure, shortened: (§1)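 System: HMLE_sh_eGFP cell line. Controls: DMSO-only neutral and puromycin positive controls on every plate. Times: compound exposure about 70-74 h at 37 °C, 5% CO2. Technique: CellTiter-Glo luminescence, reagent used at 1:3 dilution in PBS. Buffer or medium: serum-free culture medium for cell plating and exposure.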

[2] = as above; conditions: HMLE_sh_eGFP viability, CellTiter-Glo luminescence, 72 h
Procedure, shortened: as §1

Structure (SMILES)	AC50 [1]	further results
Cc1csc(NC(=O)c2ccc(COCc3ccccc3)o2)n1	10.5 µM	
Cc1cc(C)c(OCC(=O)N/N=C/c2ccc[nH]2)c(C)c1		activity change, negative = toxicity ([2]; at 19.5 µM (top of the series)): -14% (inactive)
Cc1csc(NC(=O)c2ccc(CCc3ccccc3)o2)n1	5.68 µM	
Cc1csc(NC(=O)c2ccc(CNc3ccccc3)o2)n1	2.62 µM	
CC(C)Cc1ccc(/C=C/C(=O)NC2=NCCS2)cc1	1.07 µM	
Cc1ccc(OCc2ccc(C(=O)Nc3nc(C)cs3)o2)cc1	6.79 µM	
CCN(CC)C(=O)c1ccc(COc2ccccc2)o1		activity change, negative = toxicity ([2]; at 19.5 µM (top of the series)): -2.12% (inactive)
CC(C)c1ccc(/C=C/C(=O)Nc2nc(C(F)(F)F)cs2)cc1	8.98 µM	
COc1ccc(/C=C/C(=O)NC2=NCCS2)c(OC)c1		activity change, negative = toxicity ([2]; at 19.5 µM (top of the series)): -4.82% (inactive)
CC(C)NC(=O)c1ccc(COc2ccccc2)o1		activity change, negative = toxicity ([2]; at 19.5 µM (top of the series)): 0.674% (inactive)
Cc1cc(Br)ccc1OCC(=O)N/N=C/c1ccc[nH]1	17.7 µM	
O=C(Nc1nncs1)c1ccc(COc2ccccc2)o1		activity change, negative = toxicity ([2]; at 19.5 µM (top of the series)): 8.89% (inactive)
Cc1csc(NC(=O)c2ccc(COc3ccccc3)o2)n1	21.1 µM	
Cc1csc(NC(=O)c2ccc(COc3cccc(S(C)(=O)=O)c3)o2)n1		activity change, negative = toxicity ([2]; at 19.5 µM (top of the series)): -5.74% (inactive)
Cc1csc(NC(=O)c2coc(COc3ccccc3)c2)n1	2.78 µM	
COc1cccc(OCc2ccc(C(=O)Nc3nc(C)cs3)o2)c1	1.65 µM	
CC(C)c1ccc(/C=C/C(=O)Nc2cncs2)cc1	9.59 µM	
COc1ccc(Cl)c(OCc2ccc(C(=O)Nc3nc(C)cs3)o2)c1	0.166 µM	
CC(C)c1ccc(/C=C/C(=O)NC2=NCCS2)cc1	21.7 µM	
Cc1csc(NC(=O)c2cocc2COc2ccccc2)n1		activity change, negative = toxicity ([2]; at 30 µM (top of the series)): 8.46% (inactive)
N#Cc1csc(NC(=O)c2ccc(COc3ccccc3)o2)n1	23.1 µM	
C/C(=C\C(=O)NC1=NCCS1)c1ccc(C)cc1		activity change, negative = toxicity ([2]; at 19.5 µM (top of the series)): -6.97% (inactive)
COc1ccc(OCc2ccc(C(=O)Nc3nc(C)cs3)o2)c(F)c1	14.2 µM	
Cc1cccc(OCc2ccc(C(=O)Nc3nc(C)cs3)o2)c1	0.254 µM and 1.98 µM	

Structure (SMILES)	AC50 [1]	further results
Cc1csc(NC(=O)c2ccc(COC(C)(C)C)o2)n1		activity change, negative = toxicity ([2]; at 19.5 µM (top of the series)): -6.71% (inactive)
Cc1coc(NC(=O)/C=C/c2ccc(C(C)C)cc2)n1		activity change, negative = toxicity ([2]; at 19.5 µM (top of the series)): -9.8% (inactive)
COc1ccc(OC)c2sc(NC(=O)c3ccc(COc4ccccc4)o3)nc12		activity change, negative = toxicity ([2]; at 30 µM (top of the series)): -8.62% (inactive)
Cc1csc(NC(=O)c2ccc(COc3ccccc3F)o2)n1	0.089 µM	
Cc1csc(NC(=O)c2ccc(COc3cccc(Cl)c3)o2)n1	9.15 µM	
Cc1csc(NC(=O)c2ccc(COc3cccc(Oc4ccccc4)c3)o2)n1	0.738 µM	
Cc1ccc2cc(C(=O)NC3=NCCS3)n(C)c2c1		activity change, negative = toxicity ([2]; at 30 µM (top of the series)): -2.52% (inactive)
CC(C)c1ccc(/C=C/C(=O)N(C)C2=NCCS2)cc1		activity change, negative = toxicity ([2]; at 19.5 µM (top of the series)): -2.24% (inactive)
COc1ccc2nc(NC(=O)c3ccc(COc4ccccc4)o3)sc2c1	2.54 µM	
CCOc1cccc(OCc2ccc(C(=O)Nc3nc(C)cs3)o2)c1	4.16 µM	
Cc1csc(NC(=O)c2ccc(COc3cc(Cl)ccc3Cl)o2)n1	0.063 µM	
C/C(=C\C(=O)NC1=NCCS1)c1ccc(CC(C)C)cc1	27.4 µM	
CC(C)c1ccc(C2CC2C(=O)NC2=NCCS2)cc1 (stereo not drawn)	23.9 µM	
Cc1csc(NCc2ccc(COc3ccccc3)o2)n1	20.7 µM	
Cc1csc(NC(=O)c2ccc(COc3cccc(OC(F)(F)F)c3)o2)n1	0.667 µM	
CCc1ccc(/C=C/C(=O)NC2=NCCS2)cc1	28.3 µM	
O=C(Nc1nc2c(Cl)cccc2s1)c1ccc(COc2ccccc2)o1	31.3 µM	
Cc1csc(NC(=O)c2ccc(CS(=O)(=O)c3ccccc3)o2)n1		activity change, negative = toxicity ([2]; at 19.5 µM (top of the series)): 1.03% (inactive)
Cc1coc(NC(=O)c2ccc(COc3ccccc3)o2)n1		activity change, negative = toxicity ([2]; at 19.5 µM (top of the series)): -6.36% (inactive)
Cc1csc(NC(=O)c2ccc(COC(C)C)o2)n1		activity change, negative = toxicity ([2]; at 19.5 µM (top of the series)): 7.01% (inactive)
Cc1csc(NC(=O)c2ccc(COc3cccc(F)c3)o2)n1	18.6 µM	
O=C(Nc1nc(C(F)(F)F)cs1)c1ccc(COc2ccccc2)o1	19.3 µM	
Cc1csc(NC(=O)c2ccc(COC3CCCCC3)o2)n1	18.5 µM	
Cc1csc(NC(=O)c2ccoc2COc2ccccc2)n1	20.5 µM	
